In all, about 2,500 compounds went through this assay and about 460 (18%) were called active.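 Rule for the calls: active = mean activation above a cutoff of low control average plus 3 SD from the earlier screen (cut at about 12% in these data); inactive = the rest.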 Not all results are given here.

This test in a line: IANBD-channel fluorescence artefacts in buffer – biochemical, artefact control for cardiac RTF calcium sensitizer project, confirmation (AID 504382). As to conditions: IANBD fluorescence interference counterscreen, EC20 Ca2+, at 7.2 µM, stronger effect = higher value, scaled: EC20 calcium 0, EC100 calcium 100. In short, it runs like this: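 Medium: MOPS buffer, 190 mM, with KCl, MgCl2, EGTA, NTA, DTT, pH 7.20; Dosing: one dose of 7.2 µM, 0.7% DMSO; Probe or stimulus: calcium at EC20 level, 0.472 mM final; Incubation: 15 min, 25 °C; Evaluation: compound fluorescence interference relative to control well signal range; Signal: fluorescence, 480/540 nm.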
Background: The purpose of a counterscreen is to sort out artefacts and off-target activity.
On to `N#CC1=C(N)Oc2cc(O)c(Cl)cc2C1c1ccccc1F` (centres undefined), for which the fluorescence artifact activation is 54.3% (active).
For the compound `CCOc1ccc(NC(=O)C2CC(=O)N=C(N)S2)cc1` (centres undefined), the fluorescence artifact activation was 0.11% (inactive).
With `Cn1c(/C(C#N)=C/c2ccc(-c3ccc(S(N)(=O)=O)cc3)o2)nc2ccccc21`, the fluorescence artifact activation is 0.08% (inactive).
With `O=C(NCc1ccccc1)c1ccc(N2CCC3(CC2)CC(c2ccccc2)=NO3)c([N+](=O)[O-])c1`, the fluorescence artifact activation was -0.07% (inactive).
Turning to `COc1ccc(/C(O)=C2\C(=O)C(=O)N(Cc3ccco3)C2c2cc(OC)ccc2OC)cc1` (centres undefined), the fluorescence artifact activation was 0.4% (inactive).
On to `COC(=O)c1cc(NC(=O)c2ccccc2)c(=O)oc1/C=C/Nc1ccc(Oc2ccccc2)cc1`, for which the fluorescence artifact activation was 18.6% (active).
`O=c1oc2c(CN3CCCCC3)c(O)ccc2cc1-c1nc2ccccc2[nH]1`: the fluorescence artifact activation was 60.5% (active).
Consider `C=CCn1cccc(C(=O)Nc2ccc(OC)c(Cl)c2)c1=O`, for which the fluorescence artifact activation was 0.54% (inactive).
Take `CC1=C(C)CC(C(=O)NNC(=O)c2cccc(Cl)c2)C(C(=O)O)C1` (centres undefined): the fluorescence artifact activation was -0.06% (inactive).
As for `CCNc1nc(SCC(N)=O)nc2sc3c(c12)CCN(C)C3`, the fluorescence artifact activation was 0.22% (inactive).
Under `Cc1cc(S(=O)(=O)Cc2noc(-c3c(C)noc3C)n2)c(C)cc1Cl` stands -0.02% (inactive).
For `CCn1cc(/C=C/c2cc[n+](C)cc2)c2ccccc21`, the fluorescence artifact activation is 0.09% (inactive).
`Cc1ccc(OCCCC(=O)NC2CCCCC2)cc1`: the fluorescence artifact activation was 0% (inactive).
For the compound `CCN(CC)c1ccc(/C=c2/sc3nnc(-c4ccccc4C)n3c2=O)cc1`, the fluorescence artifact activation is 0.53% (inactive).
As for `Cc1ccccc1NC(=S)Nc1ccc(Br)cc1`, the fluorescence artifact activation was -0.08% (inactive).
Under `Cc1cc(C)n2nc(SCC(=O)N(C)Cc3ccccc3)nc2n1` stands -0.05% (inactive); under `COc1ccc(N2C(N)=NC(N)=NC2(C)C)cc1`, -0.01% (inactive).
Take `O=C1/C(=C/c2cccc(F)c2)Oc2cc(O)ccc21`: the fluorescence artifact activation is -0.06% (inactive).
As for `CCC(Oc1cc(Cl)ccc1Cl)C(=O)NNC(=O)CCC(=O)O` (centres undefined), the fluorescence artifact activation was 0.03% (inactive).
Under `COc1cc(/C=C(\C#N)c2nc3ccccc3s2)ccc1OCC(=O)Nc1ccccc1` stands 36.6% (active).
In the case of `CN(/N=C/c1ccc(O)cc1O)c1ncc(C(F)(F)F)cc1Cl` it was 0.11% (inactive); in that of `CCCCNc1ccc2c3c(cccc13)C(=O)N(CCCC)C2=O`, -0.02% (inactive).
On to `COC(=O)c1ccccc1-c1c2ccc(=N)cc-2oc2cc(N)ccc12`, for which the fluorescence artifact activation was 0.05% (inactive).
With `COc1cc(/C=C2\SC(=O)NC2=O)ccc1Oc1ccc([N+](=O)[O-])cn1`, the fluorescence artifact activation is 25% (active).
For `Nc1nc2ccccc2n1CCOc1ccc(Br)cc1`, the fluorescence artifact activation was 0.41% (inactive).
Under `Cc1cc(C)c2c(=O)n(-c3ccccc3)[nH]c2n1` stands 0.96% (inactive).
Regarding `CCOc1ccc(CNC(=O)c2ccc(Sc3ccc(Cl)cc3)c(NC(C)=O)c2)cc1`, the fluorescence artifact activation is 1.09% (inactive).
For the compound `CC1(C)CC(=O)C=C(NCc2ccc(Cl)c(Cl)c2)C1`, the fluorescence artifact activation is -0.02% (inactive).
Turning to `CCCC(NC(=O)CCc1c(C)c2cc3c(-c4ccccc4)coc3cc2oc1=O)C(=O)O` (centres undefined), the fluorescence artifact activation was 35.8% (active).
On to `COc1ccc2cc(CN(CC3CCCO3)C(=S)NCc3ccco3)c(=O)[nH]c2c1` (centres undefined), for which the fluorescence artifact activation was 0.1% (inactive).
Consider `COc1ccc(/C=C2\Oc3cc(OCC(N)=O)ccc3C2=O)cc1OC`, for which the fluorescence artifact activation is 0.06% (inactive).
In the case of `CCOC(=O)c1c(C#N)c(SCC(=O)Nc2ccc(OC)cc2)nc2c1CN(CC)CC2` it was 25.1% (active).
Take `COCC(=O)NC1CCN(S(=O)(=O)c2cccc(C(C)=O)c2)CC1`: the fluorescence artifact activation is 3.2% (inactive).
Regarding `CCCCN(C(=O)c1ccc2c(c1)OCCO2)c1c(N)n(CCCC)c(=O)[nH]c1=O`, the fluorescence artifact activation was -0.02% (inactive).
For the compound `COc1ccc(OCC(=O)OCCNC(=O)c2cccnc2)cc1`, the fluorescence artifact activation is 0.14% (inactive).
Consider `O=C(c1cc(Cl)ccc1O)N1CCN(S(=O)(=O)c2cccs2)CC1`, for which the fluorescence artifact activation is 114% (active).
Under `CC(=O)Oc1ccc(NC(=O)Cc2ccccc2)c(C(=O)O)c1` stands 4.96% (inactive); under `Cc1ccnc2nc(C(=O)OCC(=O)NCCc3ccccc3)nn12`, 7.51% (inactive); under `Cc1ccccc1C(=O)NC(=S)NC1CC1`, 0.12% (inactive).
On to `CCN(CC)c1ccc2cc(C(C)=O)c(=O)oc2c1`, for which the fluorescence artifact activation is 0.03% (inactive).
On to `Cc1cc2nc(/C(C#N)=C\c3ccc(-c4ccccc4C(=O)O)o3)[nH]c2cc1C`, for which the fluorescence artifact activation is 0.09% (inactive).
As to `O=C(CNC(=O)C12CC3CC(CC(C3)C1)C2)OCC(=O)N1CCCCC1`, the fluorescence artifact activation was 0.38% (inactive).
In the case of `N#C/C(=C/c1ccc(N2CCOCC2)o1)C(=O)Nc1ccccc1` it was 0.03% (inactive).
As for `CNc1ccccc1C(C)(C)c1cc(C)[nH]n1`, the fluorescence artifact activation was 3.66% (inactive).
In the case of `O=c1cc(CN2CCCc3ccccc32)nc2sccn12`, the fluorescence artifact activation was 0.01% (inactive).
Under `COC(=O)[C@H](C)NC(=O)c1cc2c(cn1)[nH]c1ccccc12` stands 0.32% (inactive); under `CCOc1ccc(Cn2nnc(C(=O)NCCc3ccccc3)c2N)cc1`, 40.2% (active); under `O=C(CCC1CCCN(C(=O)C2=CCCC2)C1)N1CCN(c2ccccn2)CC1` (centres undefined), -0.04% (inactive).
`O=C(NCCN1CCOCC1)c1ccc(CS(=O)(=O)c2c(Cl)cccc2Cl)o1`: the fluorescence artifact activation was -0.03% (inactive).
On to `CCOc1cc(/C=C2\NC(=O)NC2=O)cc([N+](=O)[O-])c1O`, for which the fluorescence artifact activation is 0.01% (inactive).
As to `CCC/C(C#Cc1ccc(N(C)C)cc1)=C1/c2ccccc2C(=O)N1c1ccccc1`, the fluorescence artifact activation was 17.9% (active).
Turning to `CCCCN=C1N/C(=C\c2ccco2)C(=O)N1c1ccccc1`, the fluorescence artifact activation was 78.2% (active).
For `O=C(Nc1ccc2c(c1)OCCO2)c1cccc(Cl)c1Cl`, the fluorescence artifact activation is 13.6% (active).
On to `Cc1ccc(N=C2NC(=O)/C(=C/c3cn(C)c4ccccc34)S2)cc1C`, for which the fluorescence artifact activation is 0% (inactive).
Regarding `CCc1ccc(/C=C2\Oc3c(ccc(O)c3CN3CCN(C)CC3)C2=O)cc1`, the fluorescence artifact activation is -0.01% (inactive).
In the case of `O=C1N(c2cccc(Cl)c2)C(c2ccccc2)N2CCCN12` (centres undefined) it was -0.04% (inactive); in that of `O=C(NCc1ccco1)c1cccc2c1C(=O)c1ccc(N3CCC(Cc4ccccc4)CC3)cc1S2(=O)=O`, 24.3% (active).
For `C[C@H](CO)N1C[C@H](C)[C@@H](CN(C)C(=O)Nc2ccc(F)cc2)Oc2ccc(NS(C)(=O)=O)cc2C1=O`, the fluorescence artifact activation was 0.09% (inactive).
`COc1ccccc1N1C(C)=CC(=C(C#N)c2nc3ccccc3s2)C=C1C`: the fluorescence artifact activation is 0.18% (inactive).

Values taken from PubChem BioAssay AID504382 (The Scripps Research Institute Molecular Screening Center, 2011).
